# Bioassay records from PubChem.
# hiPSC survival – hiPSC single-cell survival enhancement. hit rate 0.044% among 360,000. ATPlite luminescence; 100% = ROCK inhibitor wells, 0% = DMSO. survival enhancement, % at 20 µM; in the data active = survival enhancement above about 18%;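 also: cells exposed to compounds for 16 hours before the ATP read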
# eLon inh – E. coli protease La inhibition; inhibition, % at 7.94 µM; hit rate 0.42% among 360,000; P0A9M0; purified E. coli Lon protease, fluorescence polarization; in the data active = inhibition above about 13%, passing the limit was not always enough
# Target sequence (P0A9M0 whole entry, looked up): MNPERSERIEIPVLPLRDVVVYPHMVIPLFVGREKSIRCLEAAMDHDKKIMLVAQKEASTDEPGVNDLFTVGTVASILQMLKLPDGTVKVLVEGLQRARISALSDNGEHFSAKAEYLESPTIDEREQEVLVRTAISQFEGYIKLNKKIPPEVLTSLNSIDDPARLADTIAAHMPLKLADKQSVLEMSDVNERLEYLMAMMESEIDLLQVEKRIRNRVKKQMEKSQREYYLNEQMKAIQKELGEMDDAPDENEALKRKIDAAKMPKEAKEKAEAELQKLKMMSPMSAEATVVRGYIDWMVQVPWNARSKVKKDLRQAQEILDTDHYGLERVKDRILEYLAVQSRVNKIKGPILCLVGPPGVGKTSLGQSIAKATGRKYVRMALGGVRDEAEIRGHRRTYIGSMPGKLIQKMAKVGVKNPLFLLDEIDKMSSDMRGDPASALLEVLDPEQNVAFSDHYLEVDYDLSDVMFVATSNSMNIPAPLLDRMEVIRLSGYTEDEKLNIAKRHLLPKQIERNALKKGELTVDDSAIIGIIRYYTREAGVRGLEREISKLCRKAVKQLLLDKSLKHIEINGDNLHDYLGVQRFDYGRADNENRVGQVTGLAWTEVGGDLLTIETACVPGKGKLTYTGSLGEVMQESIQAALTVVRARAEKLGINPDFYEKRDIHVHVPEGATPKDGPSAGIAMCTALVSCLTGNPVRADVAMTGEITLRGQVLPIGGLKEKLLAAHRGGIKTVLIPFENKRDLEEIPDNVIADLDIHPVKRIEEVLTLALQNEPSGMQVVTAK
# Tb MetRS inh – Trypanosoma brucei MetRS inhibition | inhibition, % at 11.9 µM | hit rate 0.4% among 360,000 | AID 624268 | purified T. brucei MetRS, ATP depletion, Kinase-Glo luminescence;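 active = inhibition above a per-plate cutoff of the control wells' mean inhibition plus 3 SD, cut at about 5.5% in these data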
#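 Assay system: T. brucei methionyl-tRNA synthetase, purified | Medium: HEPES buffer with MgCl2, KCl, DTT, spermine, BSA, pyrophosphatase | Compound: 11.9 µM single point | Incubation: 15 min enzyme-compound preincubation, 2 h reaction, 10 min detection, 25 °C | Measured by: Kinase-Glo luciferase luminescence reporting remaining unconsumed ATP | Measure: % inhibition normalized to control-well medians | Replication: Singlicate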
# MT1-MMP act inh – inhibitors of human MT1-MMP activation | hit rate 0.061% among 360,000 | P50281 | GFP/RFP ratio change, % at 20 µM | HT1080 RFP-PRO-GFP cells, GFP/RFP ratio fluorescence, overnight; percent of plate control window, DMSO zero;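 active = GFP/RFP ratio change of at least 30% with cell ATP level not reduced by more than half and red fluorescence within 50% of control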
#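 Test system: HT1080 cells expressing an RFP-PRO-GFP fluorescent reporter construct / Compound dosing: single-point 20 µM compound, 1% DMSO / Schedule: cells overnight before dosing, compound overnight, 37 °C, 5% CO2 / Evaluation: GFP/RFP fluorescence ratio / Control set: DMSO and RFP-L50D-GFP cell wells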
# SKN-1 block – C. elegans SKN-1 inhibition; inhibition, % at 21.8 µM; C. elegans VP596 Pgst-4::GFP/RFP ratio, acrylamide-induced, 24 h; AID 624304; hit rate 0.49% among 360,000;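 active = interference check ratio from 0.5 to 1.5 plus GFP to RFP signal ratio inhibition reaching or exceeding a fixed threshold, cut at about 30% in these data, passing the limit was not always enough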
# PREPL inhibitor – inhibitors of human prolyl oligopeptidase-like enzyme PREPL; AID 2751; inhibition, % at 5.96 µM; hit rate 0.68% among 320,000; Q4J6C6; recombinant PREPL, fluorescence polarization activity-based probe; in the data active = inhibition above about 43%
# eLon confirm – E. coli Lon inhibition confirmation; shares compounds with eLon inh; purified E. coli Lon, fluorescence polarization; inhibition, % at 7.94 µM; hit rate 31% among 1,400; AID 602230; in the data active = inhibition above about 16%
# A number is an active result; . = inactive; / = no result given. The list is not random: actives were taken first. Their share in the collection is about 1.8%.
SMILES,hiPSC survival,eLon inh,Tb MetRS inh,MT1-MMP act inh,SKN-1 block,PREPL inhibitor,eLon confirm
CCOc1cccc(=O)c2c(C)n(-c3ccc(C(=O)O)cc3)c(C)c12,.,.,.,.,.,.,/
COc1ccc(CN2CCC(CO)(Cc3ccccc3C(F)(F)F)CC2)c(F)c1,.,20.2,.,.,.,.,.
C=CCOc1ccc(C2C(C(=O)c3cccs3)=C(O)C(=O)N2c2nnc(C)s2)cc1 (centres undefined),.,.,.,.,.,.,/
COc1ccc(S(=O)(=O)N2CCN(Cc3ccc4c(c3)OCO4)CC2)cc1,.,43,.,.,.,.,.
CCN(c1c(C)n(C)n(-c2ccccc2)c1=O)S(C)(=O)=O,.,69,.,.,.,.,.
CC1CCN(CCNC(=O)C2CCCN(S(=O)(=O)c3cccc4nonc34)C2)CC1 (centres undefined),.,.,.,.,.,.,/
Cc1ccnc(NC(=O)CCCc2c[nH]c3ccccc23)c1,.,.,.,.,.,.,/
Cn1c(SCC(=O)c2ccccc2)nnc1C1COc2ccccc2O1 (centres undefined),.,.,.,.,.,.,/
O=C(c1ccc[nH]1)N1O[C@@H]2C=C[C@H]1C2,.,.,.,.,.,/,/
CC1CCN(C(=O)C2CCN(c3ncnc4c3nc3n4CCCCC3)CC2)CC1,.,20,.,.,.,.,.
CCOC(=O)c1[nH]cnc1N=Nc1c(O)ccc2ccccc12,.,44,.,.,.,.,76
C=CCNC(=O)/C(C#N)=C/c1ccccc1[N+](=O)[O-],.,23,.,.,.,.,19
CCn1cc(CN2CCC(n3nccc3NC(=O)c3ccccc3C)CC2)c(C)n1,.,45,.,.,.,.,.
CCOc1c2ccccc2nn1CCOC,.,.,.,.,.,.,/
COc1ccc(C2(c3ccc(OC)cc3)NC(=O)N(CC(=O)NC3CCCC3)C2=O)cc1,.,.,.,.,.,.,/
C#CCNC(=O)C[C@@H]1C[C@@]2(C(=O)OC)CCCCC=C2N(CCCCCCCC)C1=O,.,.,.,.,.,/,/
Cn1c(=O)c(NC2CCCCC2)c2c3c(cccc31)C(=O)c1ccccc1-2,.,117.9,.,.,.,/,.
CCCCN(CCCC)Cc1cc(=O)oc2ccc3ccccc3c12,.,.,.,.,.,/,/
c1ccc(Nc2ccccc2Nc2ccccn2)nc1,.,33,.,.,.,.,.
Cc1nc(N2CCOCC2)sc1C=O,.,20.2,.,.,.,.,.
COCc1cc(C)n(CC(=O)OC)c(=O)c1C#N,.,.,.,.,.,.,/
COC(=O)c1ccc2c(c1)C(C)(C)C(/C=C/c1ccc(O)cc1)=[N+]2C,.,.,.,.,.,.,/
COc1ccc(-c2ccc(-c3noc(-c4ccccc4F)n3)c(OC)n2)cc1,.,.,.,.,.,/,/
Cc1cccc(OCC(=O)NCc2ccc(F)cc2)c1,.,.,.,.,.,.,/
Cc1oc2cc(O)ccc2c(=O)c1-c1nncn1-c1ccccc1,.,34,.,.,.,.,51
SMILES,hiPSC survival,eLon inh,Tb MetRS inh,MT1-MMP act inh,SKN-1 block,PREPL inhibitor,eLon confirm
CC(C)c1cc(CNC(=O)C2CCC(=O)N(Cc3ccccc3F)C2)on1 (centres undefined),.,.,.,.,.,.,/
COCCn1c(N)c(N(Cc2ccccc2)C(=O)C2=COCCO2)c(=O)[nH]c1=O,.,29,.,.,.,.,.
CC(=O)N1c2ccc(S(=O)(=O)N3CCC(C(=O)Nc4cccc(C(F)(F)F)c4)CC3)cc2CC1C (centres undefined),.,28,.,.,.,.,.
CCOc1ccc(CNC(=O)CN2C(=O)CSc3ccc(S(=O)(=O)N4CCOCC4)cc32)cc1OC,.,64,.,.,.,.,.
O=C(NCCNC(=O)c1cccnc1)c1ccc(Br)cc1,.,.,.,.,.,.,/
CCc1ccc(OCC(=O)NNC(=S)NC(=O)C2CCCCC2)c(Br)c1,.,.,.,.,.,.,/
Cc1cccc2cc(COC(=O)COc3ccccc3)c(=O)[nH]c12,.,.,.,.,.,.,/
CC(=O)C1=C(O)C(=O)N(c2ccc(Br)cn2)C1c1ccc(F)cc1 (centres undefined),.,28,.,.,.,.,.
O=C1c2cccc3c([N+](=O)[O-])ccc(c23)C(=O)N1Cc1cccnc1,.,50.9,.,.,.,/,74.7
C[C@H](CO)N1C[C@H](C)[C@@H](CN(C)S(=O)(=O)c2ccc(F)cc2)Oc2ccc(NC(=O)Cc3ccccc3)cc2C1=O,.,.,.,.,.,.,/
CCC1(C)COC(C)(CC(=O)NNC(=O)Nc2ccccc2)OC1 (centres undefined),.,.,.,.,.,.,/
CC1C(=O)N(Cc2cn(CCC3OCCCO3)nn2)CCS(=O)(=O)N1Cc1ccc(-c2ccc(Cl)cc2)cc1 (centres undefined),.,13,.,.,.,/,24
O=C(c1ccccc1)[C@@H]1[C@@H]2C(=O)N(c3ccc(F)cc3)C(=O)[C@@H]2C2CCCN21 (some centres undefined),.,23,.,.,.,.,29
Cc1ccc(C(=O)Nc2nc(=O)n(C(=O)c3ccccc3C)s2)cc1,.,19.1,.,.,.,.,30.5
CCOC(=O)C(=O)N(CC)C1CCS(=O)(=O)C1 (centres undefined),.,17,.,.,.,.,.
COc1cccc(/C=N/NC(=O)c2c(C)nc3ccc(Cl)cn23)c1O,.,.,.,.,.,.,/
COc1cccc(=O)c2c(C)n(-c3ccc(C(=O)O)cc3)c(C)c12,.,27,.,/,.,.,.
CCOC(=O)c1ccc(Cl)c(S(=O)(=O)N2CCCC2)c1,.,.,.,.,.,.,/
COc1ccc(Oc2nc(C)cc(C)c2S(=O)(=O)c2ccc(C)cc2)cc1,.,17.7,.,.,.,.,.
COCC(=O)Nc1ccc(S(=O)(=O)Nc2onc(C)c2C)cc1,.,62,.,.,.,/,.
COCC(=O)N1CCN(c2nc3ccccc3o2)CC1,.,.,.,.,.,.,/
CCC1c2ccc(C)n2CCN1C(=O)Nc1ccccc1C(=O)OC (centres undefined),.,22.7,.,.,.,.,.
CN(C)c1ccc(-c2csc(C(O)c3ccc(F)c(F)c3)n2)cc1 (centres undefined),.,.,.,.,.,/,/
CCC(=O)N(Cc1ccc(S(N)(=O)=O)cc1)C1CC(=O)N(c2ccc(OC)cc2)C1=O (centres undefined),.,.,.,.,.,.,/
O=C(c1ccco1)[C@@H]1[C@@H]2C(=O)N(c3ccccc3)C(=O)[C@@H]2C2c3ccccc3C=CN21 (some centres undefined),.,24,.,.,.,.,33
